{"source": "ChEMBL document CHEMBL1177774", "about": "“2-Aryl-4,5,6,7-tetrahydro-1,3-benzothiazol-7-ols as a class of antitumor agents selectively active in securin(-/-) cells” (Bioorg Med Chem Lett, 2010)", "type_in_all_cases": "functional, cell-based", "key": {"[1]": {"system": "HCT-116", "assay": "Cytotoxicity against human HCT116 cells after 2 days by sulforhodamine B assay", "details": "HCT-116, 48 h", "how_it_was_run": "(§1)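 Cells kept in RPMI 1640 with 10% fetal bovine serum and 50 µg/ml gentamicin, 37 °C, humidified, 5% CO2. Plated in 96-well plates; compound dilutions added next day (final 2 nM to 200 µM), then 2 days culture before survival read-out. 10 concentrations, in triplicate (some in duplicate); repeat values agreed on average within 40%.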"}, "[2]": {"system": "HCT-116", "assay": "Cytotoxicity against human HCT116-D8 securin -/- cells after 2 days by sulforhodamine B assay", "details": "HCT-116, 48 h", "how_it_was_run": "as §1"}, "[3]": {"assay": "Cytotoxicity against human HCT116-F3 securin -/- cells after 2 days by sulforhodamine B assay", "details": "48 h", "how_it_was_run": "as §1"}, "[4]": {"system": "MCF-10A", "assay": "Cytotoxicity against human MCF10A cells after 2 days by sulforhodamine B assay", "details": "48 h", "how_it_was_run": "as §1"}, "[5]": {"system": "MCF7", "assay": "Cytotoxicity against human MCF7 cells after 2 days by sulforhodamine B assay", "details": "MCF7, 48 h", "how_it_was_run": "as §1"}, "[6]": {"system": "MDA-MB-361", "assay": "Cytotoxicity against human MDA-MB-361 cells after 2 days by sulforhodamine B assay", "details": "MDA-MB-361, 48 h", "how_it_was_run": "as §1"}}, "note": "pIC50: −log10 of the molar value.", "data": [{"smiles": "CN(C)c1ccc(-c2nc3c(s2)C(O)CNC3)c(CO)c1", "note": "(stereo unspecified)", "values": [{"measurement": "pIC50", "setting": "[1]", "result": "< 4.00"}, {"measurement": "pIC50", "setting": "[2]", "result": 7.00}, {"measurement": "pIC50", "setting": "[3]", "result": 7.00}, {"measurement": "pIC50", "setting": "[4]", "result": 4.15}, {"measurement": "pIC50", "setting": "[5]", "result": 7.51}, {"measurement": "pIC50", "setting": "[6]", "result": 7.66}]}, {"smiles": "CN(C)c1ccc(-c2nc3c(s2)C(O)CCC3)c(CO)c1", "note": "(stereo unspecified)", "values": [{"measurement": "pIC50", "setting": "[1]", "result": 4.11}, {"measurement": "pIC50", "setting": "[2]", "result": 7.22}, {"measurement": "pIC50", "setting": "[3]", "result": 7.22}, {"measurement": "pIC50", "setting": "[4]", "result": "< 4.00"}, {"measurement": "pIC50", "setting": "[5]", "result": 6.44}, {"measurement": "pIC50", "setting": "[6]", "result": 6.38}]}, {"smiles": "Cc1cc(N(C)C)ccc1-c1nc2c(s1)[C@@H](O)CCC2", "values": [{"measurement": "pIC50", "setting": "[1]", "result": 3.90}, {"measurement": "pIC50", "setting": "[2]", "result": 6.25}, {"measurement": "pIC50", "setting": "[3]", "result": 5.94}, {"measurement": "pIC50", "setting": "[4]", "result": "< 4.00"}, {"measurement": "pIC50", "setting": "[5]", "result": 5.67}, {"measurement": "pIC50", "setting": "[6]", "result": 6.80}]}, {"smiles": "CN(C)c1ccc(-c2nc3c(s2)C(O)CNC3)cc1", "note": "(stereo unspecified)", "values": [{"measurement": "pIC50", "setting": "[1]", "result": 3.92}, {"measurement": "pIC50", "setting": "[2]", "result": 5.88}, {"measurement": "pIC50", "setting": "[3]", "result": 5.79}, {"measurement": "pIC50", "setting": "[4]", "result": 4.15}, {"measurement": "pIC50", "setting": "[5]", "result": 5.80}, {"measurement": "pIC50", "setting": "[6]", "result": 6.77}]}, {"smiles": "CN(C)c1ccc(-c2nc3c(s2)[C@@H](O)CCC3)cc1", "values": [{"measurement": "pIC50", "setting": "[1]", "result": "< 4.00"}, {"measurement": "pIC50", "setting": "[2]", "result": 4.70}, {"measurement": "pIC50", "setting": "[3]", "result": 4.34}, {"measurement": "pIC50", "setting": "[4]", "result": "< 4.00"}, {"measurement": "pIC50", "setting": "[5]", "result": 5.48}]}, {"smiles": "OCc1cc(N2CCCC2)ccc1-c1nc2c(s1)C(O)CNC2", "note": "(stereo unspecified)", "values": [{"measurement": "pIC50", "setting": "[1]", "result": "< 4.00"}, {"measurement": "pIC50", "setting": "[2]", "result": 7.15}, {"measurement": "pIC50", "setting": "[3]", "result": 7.22}, {"measurement": "pIC50", "setting": "[4]", "result": "< 4.00"}, {"measurement": "pIC50", "setting": "[5]", "result": 7.89}, {"measurement": "pIC50", "setting": "[6]", "result": 7.70}]}, {"smiles": "Cc1cc(N(C)C)ccc1-c1nc2c(s1)[C@H](O)CCC2", "values": [{"measurement": "pIC50", "setting": "[1]", "result": "< 4.00"}, {"measurement": "pIC50", "setting": "[2]", "result": 6.57}, {"measurement": "pIC50", "setting": "[3]", "result": 6.64}, {"measurement": "pIC50", "setting": "[4]", "result": "< 4.00"}, {"measurement": "pIC50", "setting": "[5]", "result": 6.14}, {"measurement": "pIC50", "setting": "[6]", "result": 7.08}]}, {"smiles": "OCc1cc(N2CCCC2)ccc1-c1nc2c(s1)C(O)CCC2", "note": "(stereo unspecified)", "values": [{"measurement": "pIC50", "setting": "[1]", "result": 4.68}, {"measurement": "pIC50", "setting": "[2]", "result": 7.38}, {"measurement": "pIC50", "setting": "[3]", "result": 7.36}, {"measurement": "pIC50", "setting": "[4]", "result": 4.77}, {"measurement": "pIC50", "setting": "[5]", "result": 7.25}, {"measurement": "pIC50", "setting": "[6]", "result": 7.49}]}, {"smiles": "CN(C)c1ccc(-c2nc3c(s2)C(O)CCC3)cc1", "note": "(stereo unspecified)", "values": [{"measurement": "pIC50", "setting": "[1]", "result": "< 3.82"}, {"measurement": "pIC50", "setting": "[2]", "result": 5.82}, {"measurement": "pIC50", "setting": "[3]", "result": 5.52}, {"measurement": "pIC50", "setting": "[4]", "result": "< 3.82"}, {"measurement": "pIC50", "setting": "[5]", "result": 5.93}, {"measurement": "pIC50", "setting": "[6]", "result": 6.08}]}, {"smiles": "OC1CNCc2nc(-c3ccc(N4CCCC4)cc3)sc21", "note": "(stereo unspecified)", "values": [{"measurement": "pIC50", "setting": "[1]", "result": 4.60}, {"measurement": "pIC50", "setting": "[2]", "result": 6.14}, {"measurement": "pIC50", "setting": "[3]", "result": 5.97}, {"measurement": "pIC50", "setting": "[4]", "result": 4.56}, {"measurement": "pIC50", "setting": "[5]", "result": 5.82}, {"measurement": "pIC50", "setting": "[6]", "result": 6.85}]}, {"smiles": "OC1CCCc2nc(-c3ccc(N4CCCC4)cc3)sc21", "note": "(stereo unspecified)", "values": [{"measurement": "pIC50", "setting": "[1]", "result": "< 4.00"}, {"measurement": "pIC50", "setting": "[2]", "result": 5.82}, {"measurement": "pIC50", "setting": "[3]", "result": 5.55}, {"measurement": "pIC50", "setting": "[4]", "result": "< 4.00"}, {"measurement": "pIC50", "setting": "[5]", "result": 5.06}, {"measurement": "pIC50", "setting": "[6]", "result": 6.70}]}, {"smiles": "CN(C)c1ccc(-c2nc3c(s2)[C@H](O)CCC3)cc1", "values": [{"measurement": "pIC50", "setting": "[1]", "result": 3.94}, {"measurement": "pIC50", "setting": "[2]", "result": 6.07}, {"measurement": "pIC50", "setting": "[3]", "result": 5.84}, {"measurement": "pIC50", "setting": "[4]", "result": "< 4.00"}, {"measurement": "pIC50", "setting": "[5]", "result": 5.84}, {"measurement": "pIC50", "setting": "[6]", "result": 6.70}]}]}
